Data published in ChEMBL document CHEMBL1147035, “Synthesis and in vitro evaluation of targeted tetracycline derivatives: effects on inhibition of matrix metalloproteinases” (Bioorg Med Chem, 2007).
Calls of active or inactive are those of the source. The calls are words filed in the database; no cut-off is given here.

Legend:
[1] = target: Stromelysin-1 (Homo sapiens, UniProt P08254); assay: Inhibition of human MMP3
In short: (§1)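 Human pro-enzymes activated with 2 mM APMA at 37 °C (MMP-2 30 min; MMP-3, MMP-8 1 h), then preincubated 30 min at 37 °C with inhibitor diluted from 10^-3 to 10^-6 M. Substrates: Mca-RPKPYA-Nva-WMK(Dnp)-NH2 for MMP-3; Dnp-Pro-Cha-Gly-Cys(ME)-His-Ala-Lys(Nma)-NH2 for MMP-2 and MMP-8. Incubated 6 h at 37 °C; fluorescence read at ex 340/em 440 nm. Triplicates; IC50 from 3 central linear points.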

[2] = target: 72 kDa type IV collagenase (Homo sapiens, UniProt P08253); assay: Inhibition of human MMP2; in short: as §1
[3] = target: Collagenase 3 (Homo sapiens, UniProt P45452); assay: Inhibition of human MMP13
In short: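 Human pro-MMP-13 (2 µg/mL in developing buffer) activated with 2 mM APMA for 1 h at 37 °C, then stopped on ice. Enzyme preincubated 30 min at 37 °C with compound (serial 1/10 dilutions from DMSO stocks), then incubated 6 h at 37 °C with fluorogenic substrate Dnp-Pro-Cha-Gly-Cys(ME)-His-Ala-Lys(Nma)-NH2. Fluorescence read at ex 340/em 440 nm, in triplicate. IC50 from 3 points in the linear range of % control fluorescence.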

[4] = species: Oryctolagus cuniculus; assay: (§2) Reduction of IL1-beta plus […]-induced proteoglycan degradation in rabbit articular cartilage at 200 uM relative to control; assay type: functional
In short: (§3)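 Rabbit articular cartilage fragments were prelabelled with 35SO4 and washed. They were then cultured 24 h with 1 ng/mL rmIL-1β, with or without compound, and moved to 5×10^-4 M APMA for another 24 h. Fragments were digested with papain, and the % radioactivity released to the medium was counted. Means ± sem, n = 8/group; ANOVA with Dunnett's test.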

[5] = target: Neutrophil collagenase (Homo sapiens, UniProt P22894); assay: Inhibition of human MMP8; in short: as §1
[6] = test system: SW1353; assay: Inhibition of IL-1-beta-induced MMP13 production in human SW1353 cells at 50 uM; assay type: functional, cell-based
In short: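 SW-1353 human chondrosarcoma cells grown to confluence in Ham's F12 with 10% FBS, then serum-free medium with 0.1% BSA for 24 h. Cells pretreated 30 min with DMSO vehicle or compound (6×10^-6 to 5×10^-5 M), then stimulated with rmIL-1β 10 ng/mL for 24 h. Total secreted MMP-13 (pro plus mature) in medium measured by ELISA.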

[7] = species: Oryctolagus cuniculus; assay: (§4) Inhibition of IL1-beta plus […]-induced proteoglycan degradation in rabbit articular cartilage at 100 uM relative to control; assay type: functional
In short: (§5)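 Rabbit articular cartilage fragments prelabeled with 35SO4 and washed. Incubated 24 h with or without 1 ng/mL rmIL-1β, with or without compound. Fragments then moved to 5×10^-4 M APMA for 24 h and digested in papain. Radioactivity counted by liquid scintillation. Degradation = media cpm/(media + tissue cpm) ×100. Means ± sem, n = 8/group.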

[8] = Inhibition of IL-1-beta-induced collagen degradation in rabbit articular cartilage at 100 uM in presence of plasmin relative to control; assay type: functional, Oryctolagus cuniculus; set-up: scale not given: the % may be the effect or the level left
In short: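 Non-radiolabeled rabbit articular cartilage fragments cultured 48 h with or without 10 ng/mL IL-1β plus 0.1 U/mL EACA- and Lys-free plasmin, with or without compound. Media and tissue hydrolyzed in 6 M HCl at 110 °C for 12 h. Hydroxyproline measured colorimetrically; degradation = media OH-Pro/(media + tissue OH-Pro) ×100. Means ± sem, n = 8/group; ANOVA with Dunnett's test.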

[9] = as §4; assay type: functional, Oryctolagus cuniculus; set-up: scale not given: the % may be the effect or the level left; in short: as §5
[10] = as §2; assay type: functional, Oryctolagus cuniculus; set-up: scale not given: the % may be the effect or the level left; in short: as §3

Sequence of Stromelysin-1 (P08254 whole entry): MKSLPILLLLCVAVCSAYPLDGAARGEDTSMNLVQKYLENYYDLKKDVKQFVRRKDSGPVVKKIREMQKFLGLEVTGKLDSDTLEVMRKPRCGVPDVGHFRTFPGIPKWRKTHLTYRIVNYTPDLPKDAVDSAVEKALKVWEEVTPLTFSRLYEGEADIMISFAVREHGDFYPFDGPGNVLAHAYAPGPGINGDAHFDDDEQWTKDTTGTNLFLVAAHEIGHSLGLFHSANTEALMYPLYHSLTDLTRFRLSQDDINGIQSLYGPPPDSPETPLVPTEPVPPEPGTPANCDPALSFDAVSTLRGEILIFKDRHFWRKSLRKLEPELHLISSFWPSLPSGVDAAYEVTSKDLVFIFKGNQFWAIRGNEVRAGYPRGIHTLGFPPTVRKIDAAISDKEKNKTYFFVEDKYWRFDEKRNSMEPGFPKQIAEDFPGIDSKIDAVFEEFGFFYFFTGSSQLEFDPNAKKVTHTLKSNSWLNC
Sequence of 72 kDa type IV collagenase (P08253 whole entry): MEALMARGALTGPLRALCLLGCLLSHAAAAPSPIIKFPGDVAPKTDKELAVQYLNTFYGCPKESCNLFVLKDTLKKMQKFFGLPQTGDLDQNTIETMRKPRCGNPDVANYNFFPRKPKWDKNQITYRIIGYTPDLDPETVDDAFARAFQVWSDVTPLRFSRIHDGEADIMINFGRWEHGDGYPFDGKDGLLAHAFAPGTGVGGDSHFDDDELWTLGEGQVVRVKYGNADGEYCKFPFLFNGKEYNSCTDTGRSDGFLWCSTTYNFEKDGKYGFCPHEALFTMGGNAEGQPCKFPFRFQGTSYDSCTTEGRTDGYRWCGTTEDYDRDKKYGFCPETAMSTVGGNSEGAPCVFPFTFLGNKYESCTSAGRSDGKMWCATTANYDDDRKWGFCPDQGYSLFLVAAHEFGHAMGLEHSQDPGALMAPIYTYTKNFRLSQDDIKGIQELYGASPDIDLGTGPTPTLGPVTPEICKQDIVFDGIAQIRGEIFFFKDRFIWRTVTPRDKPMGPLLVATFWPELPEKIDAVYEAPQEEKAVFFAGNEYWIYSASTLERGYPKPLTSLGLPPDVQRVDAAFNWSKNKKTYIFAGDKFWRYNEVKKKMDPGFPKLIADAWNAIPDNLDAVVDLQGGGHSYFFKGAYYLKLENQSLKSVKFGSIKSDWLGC
Sequence of Neutrophil collagenase (P22894 whole entry): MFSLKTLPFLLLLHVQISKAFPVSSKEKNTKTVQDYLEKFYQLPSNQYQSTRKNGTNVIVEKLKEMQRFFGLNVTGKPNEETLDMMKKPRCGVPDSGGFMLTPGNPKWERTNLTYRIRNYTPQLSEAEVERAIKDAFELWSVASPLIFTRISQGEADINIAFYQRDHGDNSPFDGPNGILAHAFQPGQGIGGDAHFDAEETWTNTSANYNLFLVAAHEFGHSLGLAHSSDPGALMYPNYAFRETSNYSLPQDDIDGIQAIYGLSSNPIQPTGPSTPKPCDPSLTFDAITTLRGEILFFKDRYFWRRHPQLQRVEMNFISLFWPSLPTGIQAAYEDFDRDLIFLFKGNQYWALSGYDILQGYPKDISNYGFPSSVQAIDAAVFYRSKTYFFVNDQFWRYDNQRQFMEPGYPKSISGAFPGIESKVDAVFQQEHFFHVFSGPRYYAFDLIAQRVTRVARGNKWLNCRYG

Row | SMILES | IC50 [1] | IC50 [2] | IC50 [3] | Activity [4] | IC50 [5] | Activity [6] | Activity [7] | Activity [8] | Activity [9] | Activity [10]
1 | C[C@@]1(O)c2cccc(O)c2C(=O)C2=C(O)[C@]3(O)C(=O)C(C(N)=O)=C(O)[C@@H]([N+](C)(C)C)C3CC21 (stereo partly specified) | 150 µM | 140 µM | 120 µM | inactive | 110 µM | inactive |  |  |  | 
2 | C[C@H]1c2cccc(O)c2C(=O)C2=C(O)[C@]3(O)C(=O)C(C(N)=O)=C(O)[C@@H]([N+](C)(C)C)C3[C@H](O)C21.[I-] (stereo partly specified) | 81 µM | 7.7 µM | 4.9 µM |  | 11 µM | inactive | inactive | 66% |  | 
3 | C[C@H]1c2cccc(O)c2C(=O)C2=C(O)[C@]3(O)C(=O)C(C(N)=O)=C(O)[C@@H](N(C)C)[C@@H]3C(O)[C@@H]21.O (single isomer, unassigned) [DOXYCYCLINE] | 25 µM | 24 µM | 40 µM |  | 31 µM | Active |  | 89% | 8% | 
4 | CN(C)[C@@H]1C(O)=C(C(N)=O)C(=O)[C@@]2(O)C(O)=C3C(=O)c4c(O)cccc4[C@@](C)(O)[C@H]3C[C@@H]12 [TETRACYCLINE] | 140 µM | 220 µM | 180 µM |  | 180 µM | Active |  |  |  | 29%
